Measured values reported in ChEMBL document CHEMBL1212879, “Synthesis and T-type calcium channel blocking activity of novel diphenylpiperazine compounds, and evaluation of in vivo analgesic activity” (Bioorg Med Chem, 2010).
Calls of active or inactive are those of the source.

Experiments:
[1] = molecular target: T1, Voltage-dependent T-type calcium channel subunit alpha-1G (Homo sapiens, UniProt O43497); assay: Inhibition of T-type alpha1G channel expressed in HEK293 cells by whole-cell patch-clamp method; format: cell-based
T1 sequence (O43497 whole entry): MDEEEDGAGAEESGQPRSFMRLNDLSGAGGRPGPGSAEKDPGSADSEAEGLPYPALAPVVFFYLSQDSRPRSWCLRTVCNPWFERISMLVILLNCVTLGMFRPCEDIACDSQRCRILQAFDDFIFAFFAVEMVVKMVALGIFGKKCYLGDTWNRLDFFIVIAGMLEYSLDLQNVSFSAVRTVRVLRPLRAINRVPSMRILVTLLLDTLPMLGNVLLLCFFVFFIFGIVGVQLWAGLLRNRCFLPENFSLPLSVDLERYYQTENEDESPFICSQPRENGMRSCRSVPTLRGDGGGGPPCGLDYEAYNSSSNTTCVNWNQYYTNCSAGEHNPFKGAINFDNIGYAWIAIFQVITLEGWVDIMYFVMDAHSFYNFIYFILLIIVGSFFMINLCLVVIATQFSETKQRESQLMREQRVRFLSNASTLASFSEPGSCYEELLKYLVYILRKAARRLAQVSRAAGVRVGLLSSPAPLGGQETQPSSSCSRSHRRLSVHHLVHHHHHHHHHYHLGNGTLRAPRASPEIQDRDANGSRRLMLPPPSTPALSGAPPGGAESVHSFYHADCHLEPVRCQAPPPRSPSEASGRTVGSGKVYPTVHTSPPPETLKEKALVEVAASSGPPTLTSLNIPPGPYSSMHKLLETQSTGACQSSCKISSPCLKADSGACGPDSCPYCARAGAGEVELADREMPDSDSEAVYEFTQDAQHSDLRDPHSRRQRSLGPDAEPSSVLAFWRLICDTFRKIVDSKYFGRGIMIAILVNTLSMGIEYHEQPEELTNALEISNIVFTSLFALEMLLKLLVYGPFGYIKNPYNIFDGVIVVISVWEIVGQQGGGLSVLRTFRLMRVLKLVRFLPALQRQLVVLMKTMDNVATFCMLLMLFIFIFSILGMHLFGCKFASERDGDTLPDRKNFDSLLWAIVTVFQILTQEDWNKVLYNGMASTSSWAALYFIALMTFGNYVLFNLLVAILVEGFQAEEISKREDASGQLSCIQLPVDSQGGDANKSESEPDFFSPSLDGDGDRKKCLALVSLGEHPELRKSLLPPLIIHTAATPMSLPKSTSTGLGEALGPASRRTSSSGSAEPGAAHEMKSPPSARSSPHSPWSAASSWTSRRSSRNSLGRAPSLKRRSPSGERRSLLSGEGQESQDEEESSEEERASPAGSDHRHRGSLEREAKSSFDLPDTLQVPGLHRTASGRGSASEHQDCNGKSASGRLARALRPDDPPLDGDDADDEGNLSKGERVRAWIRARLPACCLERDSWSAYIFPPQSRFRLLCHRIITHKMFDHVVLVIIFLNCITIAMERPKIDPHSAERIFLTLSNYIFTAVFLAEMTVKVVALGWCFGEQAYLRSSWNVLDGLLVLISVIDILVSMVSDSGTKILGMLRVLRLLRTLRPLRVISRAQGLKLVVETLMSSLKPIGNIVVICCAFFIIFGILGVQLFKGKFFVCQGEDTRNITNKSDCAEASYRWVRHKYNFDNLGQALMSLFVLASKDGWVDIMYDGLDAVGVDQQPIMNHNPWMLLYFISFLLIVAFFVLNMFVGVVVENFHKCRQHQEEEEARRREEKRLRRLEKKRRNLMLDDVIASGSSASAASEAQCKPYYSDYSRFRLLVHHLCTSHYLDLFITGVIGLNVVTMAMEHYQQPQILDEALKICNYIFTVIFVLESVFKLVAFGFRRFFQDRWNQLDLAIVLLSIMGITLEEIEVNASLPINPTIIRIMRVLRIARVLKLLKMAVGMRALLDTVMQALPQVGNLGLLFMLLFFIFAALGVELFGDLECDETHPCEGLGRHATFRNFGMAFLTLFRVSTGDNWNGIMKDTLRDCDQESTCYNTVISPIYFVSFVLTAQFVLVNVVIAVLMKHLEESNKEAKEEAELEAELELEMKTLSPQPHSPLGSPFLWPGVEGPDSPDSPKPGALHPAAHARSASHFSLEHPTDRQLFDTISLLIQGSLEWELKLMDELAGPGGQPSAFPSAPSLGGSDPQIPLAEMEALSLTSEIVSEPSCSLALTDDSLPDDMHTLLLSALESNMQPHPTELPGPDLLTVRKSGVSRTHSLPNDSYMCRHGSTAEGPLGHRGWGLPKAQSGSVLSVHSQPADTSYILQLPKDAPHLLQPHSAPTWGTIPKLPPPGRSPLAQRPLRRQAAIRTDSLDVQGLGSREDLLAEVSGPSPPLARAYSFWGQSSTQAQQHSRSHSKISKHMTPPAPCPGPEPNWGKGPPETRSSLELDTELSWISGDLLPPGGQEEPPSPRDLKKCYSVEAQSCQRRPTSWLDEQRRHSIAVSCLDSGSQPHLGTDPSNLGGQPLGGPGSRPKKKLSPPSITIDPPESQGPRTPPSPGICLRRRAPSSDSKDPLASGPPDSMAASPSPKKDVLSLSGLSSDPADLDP
In short: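 HEK293 cells stably expressing α1G (Cav3.1); whole-cell patch clamp. External solution in mM: 140 NaCl, 2 CaCl2, 10 Hepes, 10 glucose, pH 7.4.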

[2] = molecular target: Voltage-dependent N-type calcium channel subunit alpha-1B (Homo sapiens) (UniProt Q00975); assay: Inhibition of N-type Alpha-1B channel expressed in HEK293 cells by whole-cell patch-clamp method; format: cell-based; parameters: concentration or dose not given beside the values; settings: concentration not given here
Sequence of Voltage-dependent N-type calcium channel subunit alpha-1B (Homo sapiens) (Q00975 whole entry, looked up): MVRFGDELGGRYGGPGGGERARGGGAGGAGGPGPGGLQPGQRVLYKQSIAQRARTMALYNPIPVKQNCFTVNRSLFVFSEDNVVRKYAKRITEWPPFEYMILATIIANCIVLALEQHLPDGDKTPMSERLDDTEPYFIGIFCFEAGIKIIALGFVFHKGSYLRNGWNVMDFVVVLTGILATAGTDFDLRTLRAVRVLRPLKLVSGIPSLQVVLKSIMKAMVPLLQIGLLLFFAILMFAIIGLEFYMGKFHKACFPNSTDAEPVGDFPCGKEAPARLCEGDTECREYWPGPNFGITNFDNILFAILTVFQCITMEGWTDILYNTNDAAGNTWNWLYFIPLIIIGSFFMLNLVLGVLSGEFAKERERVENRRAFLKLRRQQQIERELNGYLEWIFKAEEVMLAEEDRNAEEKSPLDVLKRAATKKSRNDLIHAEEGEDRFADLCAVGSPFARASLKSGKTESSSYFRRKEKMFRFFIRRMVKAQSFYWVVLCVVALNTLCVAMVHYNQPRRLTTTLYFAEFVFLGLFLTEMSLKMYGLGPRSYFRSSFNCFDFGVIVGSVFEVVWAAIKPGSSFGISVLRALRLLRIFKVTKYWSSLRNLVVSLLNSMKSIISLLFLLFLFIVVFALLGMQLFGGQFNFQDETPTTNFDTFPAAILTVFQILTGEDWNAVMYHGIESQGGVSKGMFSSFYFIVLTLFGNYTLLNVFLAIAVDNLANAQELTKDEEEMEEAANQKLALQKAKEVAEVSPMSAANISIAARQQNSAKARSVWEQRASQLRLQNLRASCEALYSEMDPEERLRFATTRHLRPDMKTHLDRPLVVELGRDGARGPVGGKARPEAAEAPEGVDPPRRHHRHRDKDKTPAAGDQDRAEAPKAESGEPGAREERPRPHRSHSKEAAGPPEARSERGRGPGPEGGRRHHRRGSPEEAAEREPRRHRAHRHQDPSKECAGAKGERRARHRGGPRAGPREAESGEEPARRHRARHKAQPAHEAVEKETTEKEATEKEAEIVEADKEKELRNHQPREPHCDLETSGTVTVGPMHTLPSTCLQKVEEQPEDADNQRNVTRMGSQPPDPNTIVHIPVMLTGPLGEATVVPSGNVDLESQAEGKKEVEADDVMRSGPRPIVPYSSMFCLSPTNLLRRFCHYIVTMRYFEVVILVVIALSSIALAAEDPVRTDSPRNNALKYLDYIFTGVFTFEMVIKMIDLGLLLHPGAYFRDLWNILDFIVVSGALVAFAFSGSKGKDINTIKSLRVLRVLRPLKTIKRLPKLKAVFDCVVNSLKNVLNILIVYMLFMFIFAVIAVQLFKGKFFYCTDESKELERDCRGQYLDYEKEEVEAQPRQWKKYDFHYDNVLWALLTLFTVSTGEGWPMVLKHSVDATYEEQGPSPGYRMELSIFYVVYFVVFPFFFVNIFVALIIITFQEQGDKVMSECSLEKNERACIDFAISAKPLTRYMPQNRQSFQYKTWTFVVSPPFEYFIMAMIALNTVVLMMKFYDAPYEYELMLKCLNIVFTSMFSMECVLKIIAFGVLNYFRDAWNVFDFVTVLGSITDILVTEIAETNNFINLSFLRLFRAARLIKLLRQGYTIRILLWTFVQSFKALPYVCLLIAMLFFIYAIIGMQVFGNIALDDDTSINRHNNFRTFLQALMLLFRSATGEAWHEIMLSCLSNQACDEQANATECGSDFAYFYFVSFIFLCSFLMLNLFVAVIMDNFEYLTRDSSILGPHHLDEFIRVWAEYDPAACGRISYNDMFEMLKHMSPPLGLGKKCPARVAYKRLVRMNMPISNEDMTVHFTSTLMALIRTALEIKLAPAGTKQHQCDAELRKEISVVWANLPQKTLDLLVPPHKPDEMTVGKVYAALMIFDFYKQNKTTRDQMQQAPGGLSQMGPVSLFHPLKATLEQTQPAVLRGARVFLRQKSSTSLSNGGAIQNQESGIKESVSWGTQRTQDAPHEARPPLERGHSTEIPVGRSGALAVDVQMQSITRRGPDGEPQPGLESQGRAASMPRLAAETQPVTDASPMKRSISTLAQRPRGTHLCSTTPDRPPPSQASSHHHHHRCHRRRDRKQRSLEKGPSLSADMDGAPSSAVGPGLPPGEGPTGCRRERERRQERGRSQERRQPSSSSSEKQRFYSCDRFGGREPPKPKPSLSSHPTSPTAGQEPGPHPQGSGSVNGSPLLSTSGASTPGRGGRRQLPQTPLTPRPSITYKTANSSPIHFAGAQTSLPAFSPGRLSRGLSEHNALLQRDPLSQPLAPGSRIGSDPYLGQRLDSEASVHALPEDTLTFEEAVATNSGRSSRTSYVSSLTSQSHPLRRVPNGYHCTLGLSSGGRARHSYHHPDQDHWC

Rattus norvegicus [3] = assay: Analgesic activity against formalin-induced inflammatory pain in rat assessed as reduction of pain behavior time at 60 µg/ 10 ul, sc administered after 10 mins at 5 mins intervals (reference value: 47.05 +/- 8.53 seconds); format: functional
Rattus norvegicus [4] = assay: Anti-warm allodynic activity in rat assessed as tail withdrawal latency at 60 mg/kg, ip measured within cut-off time of 15 seconds for up to 24 hrs; format: functional, organism-based; parameters: dose 60 mg/kg
In short: (§1)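 At 2 weeks, after a baseline test, 60 mg/kg was given ip in methyl pyrrolidone/Tween 80/saline (1:1:8). Tail withdrawal latency to 4 °C (cold) or 40 °C (warm) water immersion was read at 1, 3, 5 and 24 h, with a 15 s cut-off. Versus baseline by repeated-measures ANOVA with Bonferroni t-test.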

[5] = molecular target: Voltage-dependent N-type calcium channel subunit alpha-1B (Homo sapiens) (UniProt Q00975); assay: Inhibition of N-type Alpha-1B channel expressed in HEK293 cells at 10 uM by whole-cell patch-clamp method; format: cell-based
Rattus norvegicus [6] = assay: Antinociceptive activity against von Frey hair mechanically stimulated neuropathic pain in rat assessed as withdrawal threshold at 60 mg/kg, ip administered 2 weeks after surgery; format: functional, organism-based; parameters: dose 60 mg/kg
In short: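 Tail nerve injury rats (unilateral caudal trunk transection between S1 and S2 under enflurane) received a baseline test 2 weeks post-injury. They were then dosed at 60 mg/kg ip in methyl pyrrolidone/Tween 80/saline (1:1:8). Tail withdrawal to von Frey filaments was retested at 1, 3, 5 and 24 h. Versus baseline by one-way repeated-measures ANOVA with Bonferroni t-test.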

Rattus norvegicus [7] = assay: Anti-cold allodynic activity in rat assessed as tail withdrawal latency at 60 mg/kg, ip measured within cut-off time of 15 seconds for up to 24 hrs; format: functional, organism-based; parameters: dose 60 mg/kg; in short: as §1
Rattus norvegicus [8] = assay: Analgesic activity against formalin-induced inflammatory pain in rat assessed as reduction of time spent on paw licking, shaking, biting at 60 ug, sc administered after 50 mins at 5 mins intervals(reference value: 334.21 +/- 51.10 seconds); settings: route subcutaneous
[9] = Inhibition of L-type calcium channel
Rattus norvegicus [10] = assay: Analgesic activity against formalin-induced inflammatory pain in rat assessed as reduction of time spent on paw licking, shaking or biting at 60 ug, sc administered after 50 mins at 5 mins intervals; settings: route subcutaneous
[11] = Inhibition of T-type Cav3 channel
In short: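 Whole-cell patch clamp on HEK293 cells stably expressing Cav3.1 (α1G). External solution was 140 mM NaCl, 2 mM CaCl2, 10 mM Hepes and 10 mM glucose, pH 7.4. Currents were evoked every 15 s by a 50 ms depolarizing voltage step.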

[12] = molecular target: Voltage-dependent T-type calcium channel subunit alpha-1I (Homo sapiens, UniProt Q9P0X4); assay: Inhibition of T-type Cav3.3 channel
[13] = molecular target: Voltage-dependent T-type calcium channel subunit alpha-1H (Homo sapiens, UniProt O95180); assay: Inhibition of T-type Cav3.2 channel
[14] = molecular target: T1, Voltage-dependent T-type calcium channel subunit alpha-1G; assay: Inhibition of T-type Cav3.1 channel

Compound | IC50 [1] [nM] | inhibition [2] [%] | further results
O=C(CCCNCc1ccccc1)N1CCN(C(c2ccccc2)c2ccc(Cl)cc2)CC1 (stereo not drawn) | 1670 | 69.8 | –
CCC(CC)CNCCCC(=O)N1CCN(C(c2ccccc2)c2ccc(Cl)cc2)CC1 (stereo not drawn) | 1540 | 16.8 | –
CCNCCCC(=O)N1CCN(C(c2ccccc2)c2ccc(Cl)cc2)CC1 (stereo not drawn) | 420 | 20 | –
O=C(CCCNCC1CCCCC1)N1CCN(C(c2ccccc2)c2ccc(Cl)cc2)CC1 (stereo not drawn) | 190 | 84.9 | Time (Rattus norvegicus [3]): 1.8 s; Activity (Rattus norvegicus [4]): Active; inhibition [5]: 80%; Activity (Rattus norvegicus [6]): inactive; Activity (Rattus norvegicus [7]): Active; Time (Rattus norvegicus [8]): 24.32 s
COCC(=O)O[C@]1(CCN(C)CCCc2nc3ccccc3[nH]2)CCc2cc(F)ccc2[C@@H]1C(C)C [MIBEFRADIL] | – | – | IC50 [9]: 10000 nM
NCC1(CC(=O)O)CCCCC1 | – | – | Activity (Rattus norvegicus [4]): Active; Activity (Rattus norvegicus [6]): Active; Activity (Rattus norvegicus [7]): Active
CN(C)c1ccc(CNCCCC(=O)N2CCN(C(c3ccccc3)c3ccc(Cl)cc3)CC2)cc1 (stereo not drawn) | 2320 | 10.8 | –
NCCCC(=O)N1CCN(C(c2ccccc2)c2ccc(Cl)cc2)CC1 (stereo not drawn) | 3710 | 10 | Time (Rattus norvegicus [3]): 2.41 s; Activity (Rattus norvegicus [4]): Active; Activity (Rattus norvegicus [6]): Active; Activity (Rattus norvegicus [7]): Active; Time (Rattus norvegicus [10]): 62.57 s
O=C(CCCNCc1ccc([N+](=O)[O-])cc1)N1CCN(C(c2ccccc2)c2ccc(Cl)cc2)CC1 (stereo not drawn) | 600 | 88.8 | inhibition [5]: 80%
CC(C)CNCCCC(=O)N1CCN(C(c2ccccc2)c2ccc(Cl)cc2)CC1 (stereo not drawn) | 360 | 13.3 | –
O=c1[nH]c2ccccc2n1C1CCN(CCCC(c2ccc(F)cc2)c2ccc(F)cc2)CC1 | – | – | INH [11]: 40 nM
Fc1ccc(C(c2ccc(F)cc2)N2CCN(C/C=C/c3ccccc3)CC2)cc1 [FLUNARIZINE] | – | – | Kd [12]: 840 nM; Kd [13]: 3600 nM; Kd [14]: 530 nM
CC(C)c1ccc(CNCCCC(=O)N2CCN(C(c3ccccc3)c3ccc(Cl)cc3)CC2)cc1 (stereo not drawn) | 280 | 80.2 | inhibition [5]: 80%
COc1ccc(CNCCCC(=O)N2CCN(C(c3ccccc3)c3ccc(Cl)cc3)CC2)cc1 (stereo not drawn) | 16100 | 49.6 | –
O=C(CCCNCc1c(Cl)cccc1Cl)N1CCN(C(c2ccccc2)c2ccc(Cl)cc2)CC1 (stereo not drawn) | 1020 | 78.4 | –
